Data: ChEMBL document CHEMBL3593173, “Discovery of novel N-(5-(tert-butyl)isoxazol-3-yl)-N'-phenylurea analogs as potent FLT3 inhibitors and evaluation of their activity against acute myeloid leukemia in vitro and in vivo” (Bioorg Med Chem, 2015)
Converted amounts (≈) assume the structure as drawn.

Experiments:
MV4-11 = assay: Cytotoxicity against human MV4-11 cells incubated for 72 hrs by MTT assay; type: functional, cell-based; conditions: MV4-11, 72 h
In short: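 Leukemia cells were grown with 10% FBS at 37 °C in 5% CO₂; MV4-11 was kept in IMDM. Cells were seeded at 1–4 × 10⁴ per well, and an equal volume of medium containing increasing inhibitor concentrations was added. MTT was added for 2–4 h, formazan was dissolved in DMSO, and OD was read at 570 nm to derive IC50.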

[1] = Solubility in EtOH solution; type: physicochemical
[2] = Solubility in PBS solution; type: physicochemical
[3] = Solubility in water; type: physicochemical
[4] = Solubility in MeOH solution; type: physicochemical

Compound | IC50 (MV4-11) | also measured
CC(C)(C)c1cc(NC(=O)Nc2ccc(-c3cn4cccc(F)c4n3)cc2)no1 | 12.2 nM | 
C#Cc1ccn2cc(-c3ccc(NC(=O)Nc4cc(C(C)(C)C)on4)cc3)nc2c1 | 3.46 nM | solubility [1]: 4100 µg/mL (≈ 10.3 mM); solubility [2]: 10.2 µg/mL (≈ 0.0255 mM); solubility [3]: 26.7 µg/mL (≈ 0.0668 mM); solubility [4]: 5840 µg/mL (≈ 14.6 mM)
CC(C)(C)c1cc(NC(=O)Nc2ccc(-c3cn4cc(F)ccc4n3)cc2)no1 | 20.9 nM | 
Cc1ccn2cc(-c3ccc(NC(=O)Nc4cc(C(C)(C)C)on4)cc3)nc2c1 | 0.79 nM | solubility [1]: 3340 µg/mL (≈ 8.58 mM); solubility [4]: 6830 µg/mL (≈ 17.5 mM)
CC(C)(C)c1cc(NC(=O)Nc2ccc(-c3cn4cccnc4n3)cc2)no1 | 171 nM | 
CC(C)(C)c1cc(NC(=O)Nc2ccc(-c3cc4ccccc4s3)cc2)no1 | > 900 nM | 
CC(C)(C)c1cc(NC(=O)Nc2ccc(-c3cn4ccncc4n3)cc2)no1 | 44.8 nM | 
Cc1cccn2cc(-c3ccc(NC(=O)Nc4cc(C(C)(C)C)on4)cc3)nc12 | 248 nM | 
CC(C)(C)c1cc(NC(=O)Nc2ccc(-c3cn4cc(Br)ccc4n3)cc2)no1 | 44.5 nM | 
CC(C)(C)c1cc(NC(=O)Nc2ccc(-c3cn4ccccc4n3)cc2)no1 | 3.09 nM | solubility [1]: 4070 µg/mL (≈ 10.8 mM); solubility [4]: 5280 µg/mL (≈ 14.1 mM)
CC(C)(C)c1cc(NC(=O)Nc2ccc(-c3cn4ccc(Cl)cc4n3)cc2)no1 | 5.91 nM | 
CC(C)(C)c1cc(NC(=O)Nc2ccc(-c3cn4ccc(Br)cc4n3)cc2)no1 | 9.59 nM | 
CC(C)(C)c1cc(NC(=O)Nc2ccc(-c3cc4ccccc4o3)cc2)no1 | 195 nM | 
CC(C)(C)c1cc(NC(=O)Nc2ccc(-c3cn4cc(Cl)ccc4n3)cc2)no1 | 24.8 nM | 
CC(C)(C)c1cc(NC(=O)Nc2ccc(-c3nc4ccccc4s3)cc2)no1 | 172 nM | 
